# Experimental data published in ChEMBL document CHEMBL3525900, “Pharmacokinetics, distribution, and metabolism of [14C]sunitinib in rats, monkeys, and humans” (Drug Metab Dispos, 2012).
# What was measured:
# Rattus norvegicus [1] = assay: Tmax as total radioactivity in male Sprague-Dawley rat plasma at 15 mg/kg, po administered as single dose by LC/MS/MS analysis; format: ADME, organism-based; design: dose 15 mg/kg, dosed compound name [14C]Sunitinib, route oral; settings: in vivo
# Kidney [2] = assay: Drug concentration in male albino rat kidney assessed as radioactivity per gram of tissue at 20 mg/kg administered as single dose via gastric gavage measured after 3 hrs by autoradiographic analysis; format: ADME, organism-based; design: dose 20 mg/kg, dosed compound name [14C]Sunitinib; settings: in vivo, po
# Small intestine [3] = assay: Drug concentration in male albino rat small intestine assessed as radioactivity per gram of tissue at 20 mg/kg administered as single dose via gastric gavage measured after 6 hrs by autoradiographic analysis; format: ADME, organism-based; design: dose 20 mg/kg, dosed compound name [14C]Sunitinib; settings: in vivo, po
# [4] = Drug concentration in male albino rat lymph node assessed as radioactivity per gram of tissue at 20 mg/kg administered as single dose via gastric gavage measured after 3 hrs by autoradiographic analysis; format: ADME, organism-based; design: dose 20 mg/kg, dosed compound name [14C]Sunitinib; settings: in vivo, po
# Liver [5] = assay: Drug concentration in female albino rat liver assessed as radioactivity per gram of tissue at 20 mg/kg administered as single dose via gastric gavage measured after 72 hrs by autoradiographic analysis; format: ADME, organism-based; design: dose 20 mg/kg, dosed compound name [14C]Sunitinib; settings: in vivo, po
# In short: (§1)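 Sprague Dawley albino rats, ca 7-8 weeks old, dosed once by gastric gavage with [14C]sunitinib L-malate (15 mg freebase/kg, 100 µCi/kg). One male and one female killed by CO2 at 3, 6, 24, 72 and 168 h. Carcasses frozen in solid CO2/hexane, embedded and cut into 30 µm sagittal sections, then freeze-dried. Radioactivity quantified by whole-body autoradiography against standards by regression, background subtracted.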
# Small intestine [6] = assay: Drug concentration in female albino rat small intestine assessed as radioactivity per gram of tissue at 20 mg/kg administered as single dose via gastric gavage measured after 6 hrs by autoradiographic analysis; format: ADME, organism-based; design: dose 20 mg/kg, dosed compound name [14C]Sunitinib; settings: in vivo, po
# Thymus = assay: Drug concentration in male Lister Hooded pigmented rat thymus assessed as radioactivity per gram of tissue at 20 mg/kg administered as single dose via gastric gavage measured after 24 hrs by autoradiographic analysis; format: ADME, organism-based; design: dose 20 mg/kg, dosed compound name [14C]Sunitinib; settings: in vivo, po
# [7] = Drug concentration in female Lister Hooded pigmented rat lymph node assessed as radioactivity per gram of tissue at 20 mg/kg administered as single dose via gastric gavage measured after 24 hrs by autoradiographic analysis; format: ADME, organism-based; design: dose 20 mg/kg, dosed compound name [14C]Sunitinib; settings: in vivo, po
# In short: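 Sprague Dawley (albino) and Lister Hooded (pigmented) rats, ca 7-8 weeks old, 179-310 g, acclimated 7 days. Single gavage dose of [14C]sunitinib L-malate (15 mg freebase/kg, 100 µCi/kg). One male and one female killed by CO2 per time point: albino at 3, 6, 24, 72, 168 h; pigmented at 24, 72, 168, 336 h. Carcasses frozen in solid CO2/hexane, 30 µm sagittal sections freeze-dried. Tissue radioactivity read by quantitative whole-body autoradiography against regression of standards, mean background subtracted.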
# [8] = Drug concentration in female albino rat skeletal muscle assessed as radioactivity per gram of tissue at 20 mg/kg administered as single dose via gastric gavage measured after 24 hrs by autoradiographic analysis; format: ADME, organism-based; design: dose 20 mg/kg, dosed compound name [14C]Sunitinib; settings: in vivo, po
# Spleen [9] = assay: Drug concentration in female Lister Hooded pigmented rat spleen assessed as radioactivity per gram of tissue at 20 mg/kg administered as single dose via gastric gavage measured after 24 hrs by autoradiographic analysis; format: ADME, organism-based; design: dose 20 mg/kg, dosed compound name [14C]Sunitinib; settings: in vivo, po
# In short: (§2)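 Lister Hooded (pigmented) rats, ca 7-8 weeks old, acclimated 7 days, given [14C]sunitinib L-malate by gastric gavage at 20 mg/kg (15 mg freebase/kg, 100 µCi/kg). One male and one female killed by CO2 at 24, 72, 168 and 336 h. Carcasses frozen in solid CO2/hexane and embedded in frozen cellulose. 30 µm sagittal cryosections were freeze-dried. Tissue radioactivity measured by quantitative whole-body autoradiography against calibration standards, with background subtracted.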
# Spleen [10] = assay: Drug concentration in male albino rat spleen assessed as radioactivity per gram of tissue at 20 mg/kg administered as single dose via gastric gavage measured after 6 hrs by autoradiographic analysis; format: ADME, organism-based; design: dose 20 mg/kg, dosed compound name [14C]Sunitinib; settings: in vivo, po
# [11] = Drug concentration in male Lister Hooded pigmented rat preputial gland assessed as radioactivity per gram of tissue at 20 mg/kg administered as single dose via gastric gavage measured after 72 hrs by autoradiographic analysis; format: ADME, organism-based; design: dose 20 mg/kg, dosed compound name [14C]Sunitinib; settings: in vivo, po
# [12] = Drug concentration in female albino rat thyroid gland assessed as radioactivity per gram of tissue at 20 mg/kg administered as single dose via gastric gavage measured after 72 hrs by autoradiographic analysis; format: ADME, organism-based; design: dose 20 mg/kg, dosed compound name [14C]Sunitinib; settings: in vivo, po
# Small intestine [13] = assay: Drug concentration in male Lister Hooded pigmented rat small intestine assessed as radioactivity per gram of tissue at 20 mg/kg administered as single dose via gastric gavage measured after 168 hrs by autoradiographic analysis; format: ADME, organism-based; design: dose 20 mg/kg, dosed compound name [14C]Sunitinib; settings: in vivo, po
# Cynomolgus monkey = assay: AUC (0 to infinity) as total radioactivity in female cynomolgus monkey plasma at 6 mg/kg, po administered as single dose by LC/MS/MS analysis; format: ADME, organism-based, Macaca fascicularis; design: time infinity, dose 6 mg/kg, dosed compound name [14C]Sunitinib, route oral; settings: in vivo
# In short: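 Cynomolgus monkeys of both sexes received one oral gavage of [14C]sunitinib L-malate at 6 mg/kg (37 µCi/kg). Femoral-vein blood was taken into heparin from 0.5 to 336 h. Plasma was kept cold and protected from light, then stored at -80 °C. Total radioactivity was by scintillation counting and sunitinib by methanol-extraction LC-MS-MS. Cmax was from raw data, t½ from the log-linear terminal slope, AUC(0-∞) by linear trapezoidal rule.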
# Spleen [14] = assay: Drug concentration in male Lister Hooded pigmented rat spleen assessed as radioactivity per gram of tissue at 20 mg/kg administered as single dose via gastric gavage measured after 24 hrs by autoradiographic analysis; format: ADME, organism-based; design: dose 20 mg/kg, dosed compound name [14C]Sunitinib; settings: in vivo, po
# Kidney [15] = assay: Drug concentration in female albino rat kidney assessed as radioactivity per gram of tissue at 20 mg/kg administered as single dose via gastric gavage measured after 6 hrs by autoradiographic analysis; format: ADME, organism-based; design: dose 20 mg/kg, dosed compound name [14C]Sunitinib; settings: in vivo, po; in short: as §1
# Spleen [16] = assay: Drug concentration in female Lister Hooded pigmented rat spleen assessed as radioactivity per gram of tissue at 20 mg/kg administered as single dose via gastric gavage measured after 72 hrs by autoradiographic analysis; format: ADME, organism-based; design: dose 20 mg/kg, dosed compound name [14C]Sunitinib; settings: in vivo, po; in short: as §2
# Zone of skin = assay: Drug concentration in female albino rat abdomen skin assessed as radioactivity per gram of tissue at 20 mg/kg administered as single dose via gastric gavage measured after 168 hrs by autoradiographic analysis; format: ADME, organism-based; design: dose 20 mg/kg, dosed compound name [14C]Sunitinib; settings: in vivo, po
# In short: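 Sprague Dawley (albino) rats, ca 7-8 weeks old, received a single gastric-gavage dose of [14C]sunitinib L-malate at 20 mg/kg (15 mg freebase/kg, 100 µCi/kg). One animal per sex killed by CO2 at 3, 6, 24, 72 and 168 h, then frozen in CO2/hexane. 30 µm sagittal sections were cut and freeze-dried. Radioactivity per gram quantified by whole-body autoradiography using regression against standards. LOQ 0.04–0.06 µg freebase equiv/g.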
# Rattus norvegicus [17] = assay: Cmax as total radioactivity in female Sprague-Dawley rat plasma at 5 mg/kg, iv administered as single dose by LC/MS/MS analysis; format: ADME, organism-based; design: dose 5 mg/kg, dosed compound name [14C]Sunitinib, route intravenous; settings: in vivo
# In short: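 Single dose of [14C]sunitinib L-malate as free base, 50 µCi/kg. IV dose was 5 mg/kg by tail vein in 5 females. Oral dose was 15 mg/kg by gavage in 3 females and 3 males. Total radioactivity was by scintillation counting. […] Cmax was read from raw data, t½ by log-linear regression, AUC by linear trapezoidal rule.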
# Small intestine [18] = assay: Drug concentration in male albino rat small intestine assessed as radioactivity per gram of tissue at 20 mg/kg administered as single dose via gastric gavage measured after 3 hrs by autoradiographic analysis; format: ADME, organism-based; design: dose 20 mg/kg, dosed compound name [14C]Sunitinib; settings: in vivo, po
# Large intestine = assay: Drug concentration in male Lister Hooded pigmented rat large intestine assessed as radioactivity per gram of tissue at 20 mg/kg administered as single dose via gastric gavage measured after 72 hrs by autoradiographic analysis; format: ADME, organism-based; design: dose 20 mg/kg, dosed compound name [14C]Sunitinib; settings: in vivo, po
# Liver [19] = assay: Drug concentration in female Lister Hooded pigmented rat liver assessed as radioactivity per gram of tissue at 20 mg/kg administered as single dose via gastric gavage measured after 72 hrs by autoradiographic analysis; format: ADME, organism-based; design: dose 20 mg/kg, dosed compound name [14C]Sunitinib; settings: in vivo, po; in short: as §2
smiles,measurement,setting,value
CCN(CC)CCNC(=O)c1c(C)[nH]c(/[14CH]=C2\C(=O)Nc3ccc(F)cc32)c1C.O=C(O)C[C@H](O)C(=O)O,Tmax,Rattus norvegicus [1],5 h
same,Radiolabel recovery,Kidney [2],13.24 ugequiv
same,Radiolabel recovery,Small intestine [3],5.54 ugequiv
same,Radiolabel recovery,[4],8.86 ugequiv
same,Radiolabel recovery,Liver [5],0.37 ugequiv
same,Radiolabel recovery,Small intestine [6],10.28 ugequiv
same,Radiolabel recovery,Thymus,0.67 ugequiv
same,Radiolabel recovery,[7],1.14 ugequiv
same,Radiolabel recovery,[8],0.33 ugequiv
same,Radiolabel recovery,Spleen [9],2.79 ugequiv
same,Radiolabel recovery,Spleen [10],16.24 ugequiv
same,Radiolabel recovery,[11],7.84 ugequiv
same,Radiolabel recovery,[12],0.26 ugequiv
same,Radiolabel recovery,Small intestine [13],0.06 ugequiv
same,AUC,Cynomolgus monkey,5692 ng.Eq.hr/ml
same,Radiolabel recovery,Spleen [14],1.63 ugequiv
same,Radiolabel recovery,Kidney [15],16.48 ugequiv
same,Radiolabel recovery,Spleen [16],0.23 ugequiv
same,Radiolabel recovery,Zone of skin,0.26 ugequiv
same,Cmax,Rattus norvegicus [17],2148 ngequiv/ml
same,Radiolabel recovery,Small intestine [18],8.91 ugequiv
same,Radiolabel recovery,Large intestine,0.08 ugequiv
same,Radiolabel recovery,Liver [19],0.32 ugequiv
